Experimental findings from ChEMBL document CHEMBL1122014, “1,2,5-thiadiazole 1-oxide and 1,1-dioxide derivatives. A new class of potent histamine H2-receptor antagonists” (J Med Chem, 1982) are described below.

One experiment is filed under the species Cavia porcellus. The experiment is described as follows: Antagonism of the positive chronotropic action of histamine in the isolated guinea pig atrium. Type of experiment: functional. Particulars: Cardiac atrium. The gist of the method: (§1)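 Isolated guinea pig right atrium; antagonism of the positive chronotropic response to histamine. Apparent KB from the Furchgott method: KB = antagonist concentration/(dose ratio − 1), using a single antagonist concentration that gave parallel dose-response shifts without lowering the maximum. Values are means of three to five preparations per antagonist.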

For a further experiment, the species on record is Rattus norvegicus. Description: Inhibition of gastric acid secretion in the pylorus-ligated rat (after 2h). Type of experiment: functional. Particulars: Stomach. The gist of the method:
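Pylorus-ligated rat, by a modified Shay procedure. Compound given subcutaneously at no fewer than five dose levels (three in one case), with at least five rats per dose.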

Experiment [1] in a line: Potency ratio in pylorus-ligated rat relative to cimetidine (after 2h). Type of experiment: functional.
For a further experiment, the target named is Histamine H1 receptor (Cavia porcellus, UniProt P31389). The experiment is described as follows: Antagonism of Histamine H1 receptor in the isolated guinea pig ileum. Format: functional, tissue-based. Particulars: read-out: pA2 (converted). The method in brief: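 Isolated guinea pig ileum; contractile responses to histamine (H1) or methacholine (muscarinic) were tested for blockade.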

The next experiment deals with Histamine H2 receptor (Cavia porcellus, UniProt P47747). Description: Competitive antagonism of Histamine H2 receptor in the isolated guinea pig atrium. Type of experiment: functional, tissue-based, Cardiac atrium. Particulars: read-out: pA2 (converted). The method in brief:
as §1

The target of another experiment is Adrenergic receptor beta (Rattus norvegicus, UniProt P18090+P10608+P26255). Description: Antagonism of Beta adrenergic receptor in the isolated rat uterus. Type of experiment: functional, tissue-based.

The structures appear in SMILES notation.

Sequence of Histamine H2 receptor (P47747 whole entry): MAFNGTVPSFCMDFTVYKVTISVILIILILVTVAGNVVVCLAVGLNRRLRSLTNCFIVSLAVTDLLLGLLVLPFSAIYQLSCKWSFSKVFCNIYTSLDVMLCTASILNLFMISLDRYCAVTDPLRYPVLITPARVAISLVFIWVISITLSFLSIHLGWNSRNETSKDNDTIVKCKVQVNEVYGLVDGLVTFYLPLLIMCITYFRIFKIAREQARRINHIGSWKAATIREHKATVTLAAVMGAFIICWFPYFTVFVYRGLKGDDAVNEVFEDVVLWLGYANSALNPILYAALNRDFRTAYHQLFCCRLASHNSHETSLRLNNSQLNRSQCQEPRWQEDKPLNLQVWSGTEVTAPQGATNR
Sequence of Histamine H1 receptor (P31389 whole entry): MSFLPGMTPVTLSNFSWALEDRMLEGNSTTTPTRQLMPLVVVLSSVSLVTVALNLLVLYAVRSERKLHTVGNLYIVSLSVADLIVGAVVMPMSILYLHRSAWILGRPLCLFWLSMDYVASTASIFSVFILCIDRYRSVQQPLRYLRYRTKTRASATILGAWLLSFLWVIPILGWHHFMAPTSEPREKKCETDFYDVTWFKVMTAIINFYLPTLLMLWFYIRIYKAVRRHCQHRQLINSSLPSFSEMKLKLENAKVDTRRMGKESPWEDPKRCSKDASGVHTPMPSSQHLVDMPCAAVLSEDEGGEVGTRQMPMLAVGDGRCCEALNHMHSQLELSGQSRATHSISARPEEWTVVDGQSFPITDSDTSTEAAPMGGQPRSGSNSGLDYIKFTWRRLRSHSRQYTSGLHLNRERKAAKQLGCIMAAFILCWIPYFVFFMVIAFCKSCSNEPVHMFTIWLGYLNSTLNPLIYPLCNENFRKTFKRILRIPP

Compound `CN/C(=N\CCSCc1nc[nH]c1C)NC#N` [CIMETIDINE] returned a Kb in the experiment listed under Cavia porcellus of 1200 nM. Moreover, the 50% effect level in the experiment filed under Rattus norvegicus (ED50) was put at a dose of 9.4 µmol/kg.
On to `CNC1=NS(=O)(=O)N=C1NCCSCc1ccc(CN(C)C)s1`, for which the Kb in the experiment listed under Cavia porcellus amounted to 140 nM. In addition, the Ratio in experiment [1] was 94. It took a dose of 0.072 µmol/kg to reach the 50% effect level in the experiment listed under Rattus norvegicus (ED50).
As to `N=C(N)Nc1nc(CSCCNc2n[s+]([O-])nc2N)cs1` (centres undefined), the values for the Kb on Histamine H1 receptor and on Histamine H2 receptor were 126000 nM and 25.1 nM, respectively. For the same compound, on Adrenergic receptor beta, the pA2 (commonly the negative logarithm of the molar antagonist concentration that doubles the agonist concentration needed for the same response) is on record as 4.3.
As for `CNC1=NS(=O)(=O)N=C1NCCSCc1[nH]cnc1C`, the Kb in the experiment filed under Cavia porcellus was determined as 11500 nM. In addition, the Ratio in experiment [1] is 0.07. In addition, it took a dose of 131 µmol/kg to reach the 50% effect level in the experiment filed under Rattus norvegicus (ED50).
On the same counts, the results for `CN(C)Cc1cccc(OCCCNc2n[s+]([O-])nc2N)c1` (centres undefined) are 65 nM, 142 and 0.066 µmol/kg.
